# Bioassay records from PubChem BioAssay.
# The list is not random: actives were taken first. Their share in the collection is about 1%.
# TLR9-MyD88 inh – TLR9-MyD88 interaction inhibition | Q9NR96+Q99836 | CHO BLA complementation TLR9-MyD88, CCF4 FRET ratio | inhibition, % at 4.98 µM | actives 0.21% (n = 340,000) | AID 504734;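 active = inhibition above the mean over all tested compounds plus 3 SD, cut at about 21% in these data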
# NOD2 RIPK2 PPI – NOD2-RIPK2 protein interaction inhibition | O43353 | inhibition, % at 4.98 µM | CHO BLA complementation NOD2-RIPK2, CCF4 ratio | AID 624267 | actives 0.38% (n = 360,000); in the data active = inhibition above about 21%
# Hsp70 activator – transcriptional activators of Hsp70. HeLa Hsp70 promoter luciferase reporter, luminescence; scaled: vehicle 0, proteasome-inhibitor control 100%. activation, % at 10 µM. actives 0.04% (n = 200,000). AID 1203;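 active = activation above the mean across all tested compounds plus 3 SD, cutoff set per campaign, cut at about 5.5% in these data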
# TLR4-MyD88 BLA – inhibitors of human TLR4-MyD88 binding; O00206+Q99836; HeLa CL3-4 TLR4/MyD88 BLA complementation, FRET ratio; inhibition, % at 8.4 µM; actives 0.18% (n = 200,000); AID 861; in the data active = inhibition above about 25%
# bCat nuc transl – alters nuclear translocation of beta-catenin in HeLa cells; nuclear translocation activity, % at 5 µM; immunofluorescence imaging; actives 0.3% (n = 190,000); AID 1665;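 active = nuclear translocation activity above 50% at 5 µM, with a well cell count of 50 or more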;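 also: per-cell ratio of nuclear to cytoplasmic median beta-catenin stain intensity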
#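 System: Human HeLa cells, endogenous beta-catenin | Compound dosing: 5 µM primary, 0.02–20 µM confirmation | Timing: 24 h compound exposure at 37°C, 5% CO2 | Measured by: Fluorescence imaging of beta-catenin antibody stain plus DAPI | Read-out basis: % activation of per-cell nuclear versus cytoplasmic median beta-catenin signal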
# MT stabilizer – microtubule stabilization, imaging screen; HeLa tubulin immunostaining HCS, 24 h; share of cells brighter than vehicle mean+2SD; % tubulin-high responders, % at 10 µM; actives 0.83% (n = 200,000); AID 2205;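 active = plate Z-score above 3 for both tubulin-high and condensed-nucleus cell shares, with cell loss under 80%, at 10 µM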;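 also: anti alpha tubulin signal scored within the nucleus-defined area of each cell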
# Numbers stand for hits; – = inactive; · = no result shown.
SMILES,TLR9-MyD88 inh,NOD2 RIPK2 PPI,Hsp70 activator,TLR4-MyD88 BLA,bCat nuc transl,MT stabilizer
CC(C)(C)OC(=O)[C@H](Cc1ccccc1)NC(=O)c1nc[nH]c1C(=O)NCCCCCN,–,–,·,·,·,·
CCOC(=O)C1=CNS(=O)(=O)NC1CCc1ccccc1 (stereo unspecified),–,–,·,·,·,·
Cc1onc(-c2c(Cl)cccc2Cl)c1C(=O)N1CCN(c2ccccc2)CC1,–,–,–,–,–,21
CC(CC(=O)N1CCc2ccccc21)S(=O)(=O)c1ccc2c(c1)NC(=O)CO2 (stereo unspecified),–,–,·,·,·,·
CCN(CC)c1ccc(-c2nn3c(-c4n[nH]c5c4CCC5)nnc3s2)cc1,–,–,–,–,65,23
COc1cc(CNc2ccc(C)c(C)c2)cc(OC)c1OC,–,–,–,–,107.2,–
CC1=C(C(=O)N(C)C)CC(CC(=O)NCCc2ccccn2)C(=O)N1Cc1ccc(C(C)(C)C)cc1 (stereo unspecified),–,–,·,·,·,·
C#CCOCCOCCOCCNc1nc(N2CCN(C(=O)CCCCCCCCCCNC(=O)[C@H](CCCCN)n3cc(C)nn3)CC2)nc(N2CCN(C(=O)CCCCCCCCCCNC(=O)[C@@H]([C@H](C)CC)n3cc(CCCCCN)nn3)CC2)n1,22.9,50.4,·,·,·,·
COc1ccccc1NC(=S)N(Cc1ccco1)Cc1cc2cc(C)ccc2[nH]c1=O,–,–,–,–,–,32.9
Cc1noc(C)c1NC(=O)N(C)C[C@H]1Oc2ccc(NC(=O)Nc3ccc4c(c3)OCO4)cc2C(=O)N([C@H](C)CO)C[C@@H]1C,–,–,·,·,·,·
CC(Cc1ccsc1)NC(=O)CCc1nnc(CCc2ccccc2)o1 (stereo unspecified),–,–,–,–,–,–
Cc1ccc(Cl)cc1N1CCN(C(=O)c2cn(C)c(=O)c3c2c2ccccc2n3C)CC1,–,–,–,–,139,–
CCOc1c(Br)cc(CNc2ccc(N3CCOCC3)cc2)cc1OC,–,–,·,·,–,·
O=C(c1ccc(Cl)c(S(=O)(=O)NCc2ccco2)c1)N1CCN(c2ccccc2F)CC1,–,–,–,–,·,41.2
Cc1ccc(C2=NNC(C(O)C(O)C(O)C(O)CO)S2)cc1 (stereo unspecified),–,–,–,–,–,42
Cc1cc(C)n(-c2ccc(C(=O)N3CCN(S(=O)(=O)c4ccc(Br)cc4Cl)CC3)cc2)n1,–,–,·,·,·,·
COc1ccc(N2CCN(C(=O)/C=C/[C@H]3O[C@@H](n4ccc(=O)[nH]c4=O)[C@H](O)[C@@H]3O)CC2)cc1,·,–,·,·,·,·
CCOc1cc(C)c(Cl)cc1S(=O)(=O)NCc1ccc2c(c1)OCO2,–,–,–,–,–,34.8
Cc1ccc(C(=O)NN(C)c2nc3ccccc3nc2C(F)(F)F)cc1,–,–,–,–,–,41
COc1ccc(N(C(=O)c2ccccc2C)S(=O)(=O)c2cccs2)cc1,–,–,–,–,98.7,15.5
Cc1cccc(N2C(=O)c3ccc(C(=O)Nc4ccccn4)cc3C2=O)c1,–,–,·,·,·,·
COc1ccc([N+](=O)[O-])cc1N(CC(=O)N1CCN(Cc2ccccc2)CC1)S(C)(=O)=O,–,–,·,·,·,·
CCOc1ccc(Br)cc1/C(C)=N\NC1=NCCN1,–,–,–,–,82,35
COc1ccccc1CN(C)C(=O)c1ccc(S(=O)(=O)Nc2c(C)n(C)n(-c3ccccc3)c2=O)cc1,–,–,·,·,·,·
CC1CC(C)CN(C(C(=O)NC2CCCCC2)c2ccnc3ccccc23)C1 (stereo unspecified),·,–,·,·,·,·
SMILES,TLR9-MyD88 inh,NOD2 RIPK2 PPI,Hsp70 activator,TLR4-MyD88 BLA,bCat nuc transl,MT stabilizer
COc1ccc(/C=C2/C(=O)OCc3cc(OC)c(OC)cc32)cc1,–,–,–,–,–,19.8
Cc1cccc(Cn2cc(/C=C/[N+](=O)[O-])c3ccccc32)c1,–,–,–,–,–,–
Cc1cc(C)nc(SC2=CS(=O)(=O)c3ccccc32)n1,–,–,–,–,–,–
O=C(NCCCc1ccccc1)c1cccc(NC(=O)C2CCCCC2)c1,–,–,·,·,·,·
O=[N+]([O-])c1ccc(-c2cnc(SCc3ccccc3Cl)[nH]2)cc1,–,–,–,25,–,–
C#CCOCCOCCOCCNc1nc(N2CCN(C(=O)CCCCCCCCCCNC(=O)[C@H]([C@@H](C)CC)n3cc(CCCCCN)nn3)CC2)nc(N2CCN(C(=O)CCCCCCCCCCNC(=O)[C@@H]([C@H](C)O)n3cc(C)nn3)CC2)n1,–,37.3,·,·,·,·
Cc1cc(C)c(CSc2ncc(-c3ccc([N+](=O)[O-])cc3)[nH]2)c(C)c1,–,41,–,–,–,–
CCOC(=O)C1=C(N)Oc2cc(O)ccc2C1c1cccc([N+](=O)[O-])c1 (stereo unspecified),–,–,–,–,–,15
Cc1ccc(S(=O)(=O)N2[C@@H](c3ccc(Br)cc3)C(C(=O)O)=CC[C@H]2c2ccc3c(c2)OCO3)cc1,–,–,·,·,·,·
